# Measurements published in PubChem BioAssay AID624097 (The Scripps Research Institute Molecular Screening Center, 2012).
# Where “and” joins values, the source holds several entries; their conditions need not be identical. Equal values may be shown once. Calls of active or inactive are those of the source.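 The calls were made as follows: active = lowest compound dose that cuts the imipenem minimum inhibitory concentration fourfold is 10 µM or below; inactive = that dose above 10 µM or never reached.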
# Test system: not listed separately
# Test: imipenem potentiation in IMP-1-expressing E. coli, late-stage follow-up, VIM-2 MBL inhibitor project, E. coli BL21, powder samples (AID 624097)
# Details: E. coli BL21 IMP-1, imipenem synergy, OD590, 18 h; measured here: max imipenem fold potentiation; stronger effect = higher value
# How it was run: (§1)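 Signal: turbidity by absorbance at 590 nm, MIC per CLSI / Test system: IMP-1-transformed E. coli BL21 bacteria / Also added: imipenem in two-fold dilution series / Times: ≥18 h growth at 37 °C, aerobic / Medium: Mueller-Hinton broth, cation-adjusted (CAMHB) / Dosing: compound two-fold dilutions in checkerboard grid versus imipenem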
row,SMILES,fold potentiation
1,CN1CCN(C(=O)CN2C(=O)/C(=C/c3c(Cl)ccc(Cl)c3Cl)SC2=S)CC1,8

# Test system: E. coli BL21 IMP-1, imipenem synergy, OD590, 18 h
# Test: as above
# Details: not given
# How it was run: as §1
row,MIC,SMILES
1,25000 nM (inactive),O=C(CN1C(=O)/C(=C/c2c(Cl)ccc(Cl)c2Cl)SC1=S)NN1CCNCC1
2,781 nM,O=C(CN1C(=O)/C(=C/c2c(Cl)ccc(Cl)c2Cl)SC1=S)NCc1ccccn1
3,781 nM,CN1CCN(C(=O)CN2C(=O)/C(=C/c3c(Cl)ccc(Cl)c3Cl)SC2=S)CC1
4,781 nM and 1560 nM,CN1CCN(NC(=O)CN2C(=O)/C(=C/c3c(Cl)ccc(Cl)c3Cl)SC2=S)CC1
5,3120 nM,CC(C)(C)OC(=O)N1CCN(NC(=O)CN2C(=O)/C(=C/c3c(Cl)ccc(Cl)c3Cl)SC2=S)CC1
6,25 µM (inactive) and 3.12 µM,CN1CCN(NC(=O)CN2C(=O)/C(=C/c3c(Cl)cccc3Cl)SC2=S)CC1
